What follows are compounds tested against T1, OR5M3 (Homo sapiens) (UniProt Q8NGP4). Settings: stereoisomer not certain.
T1 sequence (whole entry): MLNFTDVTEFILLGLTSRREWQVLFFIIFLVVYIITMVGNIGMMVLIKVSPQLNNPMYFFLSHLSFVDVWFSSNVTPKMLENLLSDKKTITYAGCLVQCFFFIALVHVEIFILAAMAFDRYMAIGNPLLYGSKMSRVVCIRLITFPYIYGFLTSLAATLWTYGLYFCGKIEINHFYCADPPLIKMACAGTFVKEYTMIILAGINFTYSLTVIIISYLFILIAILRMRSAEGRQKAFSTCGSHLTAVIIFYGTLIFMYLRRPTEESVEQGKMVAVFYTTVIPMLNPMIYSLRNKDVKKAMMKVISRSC
In short: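 Each entry records the cell line, G-protein, co-transfected protein and tags used. Methods varied with the source, often transient luciferase assays in mammalian cell lines. A receptor–molecule pair is called responsive (active) if the original authors judged its signal statistically different from baseline and non-responsive (inactive) otherwise.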

Odorant receptor agonist call, inactive:
COc1ccc(C)cc1O, CCC(=O)O, CCOC(=O)C(C)C, CCC=CCCC=CCO, CCO, CSSSC, CC(C)CCCCCCCCCCC=O, CCC(C)CO (configuration not stated), C=CCSC, CCCCCCCC(=O)OCC, CCC=CCCOC(C)=O, CC1=CCC(C(C)(C)S)CC1 (configuration not stated), CCCCC1OC(=O)CC1C (configuration not stated), CCCSSSC, C=CC(=O)CC=CCC, CCC(C)C=O (configuration not stated), CCCCCC=CC=CC=O, CCOC(=O)C=Cc1ccccc1, CCC=O, CCCCCc1ccccn1, CC(C)=CC1CC(C)CCO1 (configuration not stated), CC(C)c1ccc(C=O)cc1, CCc1ccc(O)cc1, C=C(C)C1CC=C(C)CC1 (configuration not stated), SCCc1ccccc1, CCCCCCCC(C)=O, C=CC(=C)CCC=C(C)C, CCOC(=O)c1ccccc1, OCC=Cc1ccccc1, C=CC(=O)CC, CCCC(=O)C(C)CC (configuration not stated), COCCC(C)(C)S
